In the library only some 2.4% were active in any assay of this set; here they are far more common.
LGR2 inh = inhibitors of bursicon-induced Drosophila LGR2 receptor cAMP signaling; HEK293 LGR2, CRE-luciferase, bursicon-stimulated, 4 h; inhibition, % at 9.99 µM; actives 0.35% (n = 380,000); AID 720647;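 active = drop in luminescence signal, shown as inhibition above about 50% in the replicate tests, limit read from the data, passing the limit was not always enough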;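 note: agonist challenge used bursicon conditioned medium at about half maximal strength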
E-selectin induc = induces E-selectin expression in human endothelial cells; P16581; HUVEC E-selectin immunofluorescence imaging; normalized: neutral wells 0, TNF-alpha wells 100; activation, % at 7.58 µM; actives 0.37% (n = 260,000); AID 686992;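 active = mean E-selectin-positive cell signal at least 10% of the positive control, reached in at least 60% of replicates, without over 20% cell loss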
Target sequence (P16581 whole entry, looked up): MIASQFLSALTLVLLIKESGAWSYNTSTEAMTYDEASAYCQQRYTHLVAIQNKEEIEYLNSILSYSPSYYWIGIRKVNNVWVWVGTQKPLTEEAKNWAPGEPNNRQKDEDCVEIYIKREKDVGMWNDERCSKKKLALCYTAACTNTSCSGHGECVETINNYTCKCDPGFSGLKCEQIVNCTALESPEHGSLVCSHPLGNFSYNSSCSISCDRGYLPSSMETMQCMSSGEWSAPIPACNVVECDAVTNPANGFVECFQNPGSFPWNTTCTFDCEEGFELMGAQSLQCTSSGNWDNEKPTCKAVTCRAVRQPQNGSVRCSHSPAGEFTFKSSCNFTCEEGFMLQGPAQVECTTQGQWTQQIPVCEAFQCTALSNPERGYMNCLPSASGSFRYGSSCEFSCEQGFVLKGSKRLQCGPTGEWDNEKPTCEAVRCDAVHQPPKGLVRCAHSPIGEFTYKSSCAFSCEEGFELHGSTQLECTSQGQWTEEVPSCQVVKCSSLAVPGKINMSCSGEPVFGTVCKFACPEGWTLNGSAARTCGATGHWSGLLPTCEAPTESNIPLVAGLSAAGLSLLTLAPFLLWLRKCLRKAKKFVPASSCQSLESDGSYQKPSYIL
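Read-out basis: % PE-positive cells; Test system: HUVEC primary endothelial cells; Technique: immunofluorescence imaging; Dosing: single-point compound dose.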
rRNA inh HTS = inhibits bacterial ribosomal RNA function over humanized ribosomes. GFP signal change (wild-type ribosome), % (test concentration not listed). E. coli WT GFP vs humanized-ribosome RFP mutants, fluorescence, 24 h; hits give low values; DMSO median 0, no signal -100. actives 1.6% (n = 350,000). AID 720706;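 active = significant combined selectivity score with lowered wild-type GFP, culture density cut under 30%, mutant RFP and density less affected; inactive = any of these conditions unmet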
EWS-Fli block = inhibitors of EWS/Fli oncoprotein transcriptional activity. A673 NR0B1-luciferase reporter, viability-normalised. inhibition, % at 12.6 µM. actives 0.67% (n = 350,000);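 active = mean inhibition of at least 50% after viability correction, with every replicate also passing that limit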;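 note: firefly luciferase signal divided by Alamar Blue viability fluorescence both relative to DMSO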
Active calls of the source: *; nt = no result given; ! = not confirmed by another sample.

SMILES	LGR2 inh	E-selectin induc	rRNA inh HTS	EWS-Fli block
CN(C)c1ccc(C=C2SC(=S)N(Cc3ccco3)C2=O)cc1	4.7	22.6	17.6	-33.8
CCC(=O)Nc1sc(Cc2ccc3c(c2)OCO3)c(C)c1C(N)=O	-10.0	3.4	-26.3*	3.3
CC1C=NC(S(=O)(=O)N2CC[C@@H]3[C@H](CO)N(C)c4ccc(C#Cc5ccccc5)cc4[C@@H]32)=N1 (stereo not given in full)	nt	nt	-7.4	nt
CNC[C@H]1Oc2ccc(NC(=O)Nc3ccc4c(c3)OCO4)cc2CC(=O)N([C@@H](C)CO)C[C@@H]1C	-9.7	nt	1.3	-4.0
Cc1ccc(N2C(=O)NC(NS(=O)(=O)c3ccccc3)(C(F)(F)F)C2=O)cc1 (stereo not given)	-9.0	nt	-0.1	-0.8
CCn1nnc2cc(C(=O)NCCc3ccccc3F)ccc21	53.7*	nt	-1.5	56.2*
Cc1ccccc1C(=O)Nc1ccc(C(=O)N/N=C/c2ccc(O)c(Br)c2)cc1	-20.0	nt	-19.2*	7.0
C[C@H]1CN([C@@H](C)CO)C(=O)Cc2cc(NC(=O)Nc3cccc4ccccc34)ccc2O[C@H]1CN(C)S(=O)(=O)c1ccccc1	1.5	0.9	-0.9	7.7
CCCNC(=O)N1[C@H](CO)[C@H](c2ccc(C#CC3CC3)cc2)[C@H]1CNC	nt	nt	-1.5	nt
CO[C@@H]1CN(C)C(=O)c2ccc(NC(=O)C3CC3)cc2OC[C@@H](C)N(C(=O)Cc2ccccn2)C[C@@H]1C	-7.6	4.0	4.4	6.1
C[C@H]1CN([C@@H](C)CO)C(=O)Cc2cc(NC(=O)CCC(F)(F)F)ccc2O[C@H]1CN(C)S(=O)(=O)c1ccc(F)cc1	10.0	0.4	1.1	57.5*!
Cc1ccnc(NC(=O)c2cccc(NC(=O)Cc3ccccc3)c2)c1	-4.0	nt	-31.5*	-9.3
O=C(C[C@@H]1CC[C@H]2[C@@H](COC[C@@H](O)CN2Cc2ccc(Oc3ccccc3)cc2)O1)Nc1nccs1	3.4	0.1	-28.7	39.3
C[C@H](CO)N1C[C@H](C)[C@H](CN(C)S(C)(=O)=O)Oc2ccc(NC(=O)C3CCCCC3)cc2C1=O	13.5	40.7*	-0.3	1.9
Cc1cccc2sc(N(CCCN(C)C)C(=O)c3sc4ccccc4c3Cl)nc12	25.5	nt	nt	nt
Cc1ccc(-c2cc(-c3ccccc3)no2)cc1	57.1*	0.3	10.3	58.9*
COc1ccc(/C=c2\s/c(=C\C(=O)C(C)(C)C)[nH]c2=O)cc1O	4.3	-0.4	-26.4*	15.7
COc1cccc(/C=C/C(=O)Nc2ccc3c(c2)OCCO3)c1OC	60.6*	0.0	-25.2	7.2
NC(N)=N/N=C/c1ccc(Cl)cc1Cl	-1.9	0.0	-21.4	4.9
O=C(O)c1ccc(Nc2nc(-c3ccc([N+](=O)[O-])cc3)nc3ccccc23)cc1	-3.7	0.8	-21.0*	10.9
CCOC(=O)c1sc2nc(NC(=O)C(C)(C)C)sc2c1C	-37.5	-0.4	-20.0*	-139.0
Cc1noc(C)c1NC(=O)Nc1cccc2c1O[C@H](CN(C)S(C)(=O)=O)[C@@H](C)CN([C@@H](C)CO)C2=O	-8.4	-3.4	3.2	-17.1
C=C1C(=O)c2sccc2C(c2ccc(OC)c(OC)c2)C1COC(C)=O (stereo not given)	106.2*	-0.3	-25.4*	77.2*
Cc1ccc(S(=O)(=O)N(C)C[C@@H]2OCCCC[C@H](C)Oc3ccc(NC(=O)Nc4ccccc4)cc3C(=O)N([C@@H](C)CO)C[C@@H]2C)cc1	-27.6	nt	4.0	9.2
Cc1cccc(N(C)S(=O)(=O)c2ccc(-c3cnc(C4CC4)o3)cc2)c1	-26.2	nt	6.7	58.1*
SMILES	LGR2 inh	E-selectin induc	rRNA inh HTS	EWS-Fli block
COc1ccc(C2/C=C\CN(C(=O)Nc3ccccc3)CC(=O)N2Cc2ccc(F)cc2)cc1 (stereo not given)	4.4	0.7	-27.1*	-4.4
CC(=O)Oc1ccc2c(=O)c(Oc3ccccc3)c(C)oc2c1OC(C)=O	11.4	-2.1	-17.4*	17.2
CN(C)CCCN(C(=O)c1ccc(S(=O)(=O)N(C)Cc2ccccc2)cc1)c1nc2c(F)cccc2s1	4.8	nt	-32.9*	8.4
O=C(NNc1c2ccccc2nc2ccccc12)C(O)c1ccccc1 (stereo not given)	-2.8	nt	-26.8*	10.5
COc1ncnc(OC)c1S(=O)(=O)NCc1ccccc1	-3.0	49.6*	7.7	0.7
CC(=O)N(C)C[C@H]1Oc2ccc(NC(=O)NC(C)C)cc2CC(=O)N(C)C[C@@H]1C	nt	nt	4.7	nt
COc1cccc(S(=O)(=O)Nc2ccc3c(c2)[C@@H]2C[C@@H](CC(=O)NCc4ccc(Cl)cc4)O[C@@H](CO)[C@@H]2O3)c1	-6.4	0.0	-32.5	55.2*
O=C(O)c1ccccc1C(=O)NCc1c(Cl)cccc1Sc1ccc(Cl)cc1	-3.1	0.3	-29.1*	2.7
CC(=O)c1sc(N/N=C2\CC3CC2C(C)C3(C)C)nc1C (stereo not given)	-13.6	0.6	-30.6*	-74.4
CCCN1C[C@H](C)[C@H](OC)CN(C)C(=O)c2cc(NC(=O)c3ccccc3)ccc2OC[C@H]1C	-9.9	0.0	1.3	-9.8
C[C@H]1CN([C@@H](C)CO)C(=O)Cc2cc(NC(=O)Cc3ccccc3)ccc2O[C@H]1CN(C)C(=O)NC1CCCCC1	0.2	-2.8	5.3	-12.0
CCCNC(=O)N1C[C@H](C)[C@@H](OC)CN(C)C(=O)c2ccc(NC(=O)C3CCC3)cc2OC[C@@H]1C	5.1	-0.4	-0.1	-5.9
O=C(COC(=O)c1ccccc1[N+](=O)[O-])c1ccc2c(c1)OCO2	85.1*	0.9	8.7	-18.3
C[C@@H]1CN([C@H](C)CO)C(=O)c2cc(NS(=O)(=O)c3cn(C)cn3)ccc2O[C@@H]1CN(C)C(=O)NC1CCCCC1	22.5	-0.2	8.0	4.8
COc1ccc(Cl)cc1C(=O)OCC(=O)c1ccc[nH]1	8.8	0.2	-16.5*	-1.9
O=C(c1ccc(Cl)cc1)N1CCN(c2cccc3[nH]ccc23)CC1	18.4	nt	-25.2*	5.9
CCCCCCCCOC(=O)C[N+](C)(C)C/C=C(/C)Cl	-1.0	nt	-35.1*	11.1
O=C(C[C@H]1CC[C@@H]2[C@H](COC[C@@H](O)CN2CCc2ccccc2)O1)NCc1ccccc1	-13.3	0.0	3.9	1.0
Cc1ccc(-c2ccc(C3[C@H]4CNC[C@@H]3N4C(=O)Nc3ccc(F)cc3)cc2)cc1 (stereo not given in full)	-14.4	-0.1	-60.0	62.0*!
Cc1cccc(NCc2cc(Cl)ccc2O)n1	1.9	nt	-51.7*	-1.6
C[C@H](CO)N1C[C@H](C)[C@H](CN(C)Cc2ccc(Oc3ccccc3)cc2)Oc2c(NS(C)(=O)=O)cccc2C1=O	-32.4	30.8*	-0.7	-1.8
COc1ccc(C(=O)CSc2ccc(-c3ccccc3)nn2)cc1	-22.4	nt	nt	nt
